Reference: ChEMBL document CHEMBL2407049, “Cyclopeptide alkaloids: stereochemistry and synthesis of the precursors of discarines C and D and myrianthine A” (2013)
Calls of active or inactive are those of the source. The rule behind the calls is not given here.

Legend:
Candida dubliniensis = assay: Antifungal activity against Candida dubliniensis SM 26 clinical isolate assessed as concentration required to inhibit fungal growth after 24 hrs by TLC assay; type: functional
Outline: (§1)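 Direct TLC bioautography: compound amounts from 50 to 1.56 μg applied to precoated TLC plates, overlaid with Mueller Hinton or Sabouraud agar inoculated with microorganism suspension (10⁵ cfu mL⁻¹). Plates incubated 24 h at 37 °C, then stained with aqueous 2,3,5-triphenyltetrazolium chloride (1 mg mL⁻¹). The lowest amount giving an inhibition zone was recorded; <50 μg counted active. Triplicate.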

Candida tropicalis = assay: Antifungal activity against Candida tropicalis ATCC 750 assessed as concentration required to inhibit fungal growth after 24 hrs by TLC assay; type: functional; outline: as §1
Cryptococcus neoformans = assay: Antifungal activity against Cryptococcus neoformans ATCC 28952 assessed as concentration required to inhibit fungal growth after 24 hrs by TLC assay; type: functional; outline: as §1
Candida albicans = assay: Antifungal activity against Candida albicans ATCC 10231 assessed as concentration required to inhibit fungal growth after 24 hrs by TLC assay; type: functional; outline: as §1
Saccharomyces cerevisiae = assay: Antifungal activity against Saccharomyces cerevisiae ATCC 2601 assessed as concentration required to inhibit fungal growth after 24 hrs by TLC assay; type: functional; outline: as §1
Staphylococcus aureus [1] = assay: Antibacterial activity against Staphylococcus aureus ATCC 6538p assessed as concentration required to inhibit bacterial growth after 24 hrs by TLC assay; type: functional; outline: as §1
Kocuria rhizophila [2] = assay: Antibacterial activity against Micrococcus luteus ATCC 9341 assessed as concentration required to inhibit bacterial growth after 24 hrs by TLC assay; type: functional; outline: as §1
Staphylococcus aureus [3] = assay: Antibacterial activity against Staphylococcus aureus ATCC 6538p assessed as growth inhibition at 50 to 1.56 ug after 24 hrs by TLC assay; type: functional; outline: as §1
Kocuria rhizophila [4] = assay: Antibacterial activity against Micrococcus luteus ATCC 9341 assessed as growth inhibition at 50 to 1.56 ug after 24 hrs by TLC assay; type: functional; outline: as §1
[5] = (§2) Antibacterial activity against Salmonella Setubal ATCC 19196 assessed as growth inhibition at 50 to 1.56 ug after 24 hrs by TLC assay; type: functional, Salmonella enterica subsp. enterica serovar Setubal; outline: as §1
Klebsiella pneumoniae [6] = assay: Antibacterial activity against Klebsiella pneumoniae ATCC 10031 assessed as growth inhibition at 50 to 1.56 ug after 24 hrs by TLC assay; type: functional; outline: as §1
Escherichia coli [7] = assay: Antibacterial activity against Escherichia coli ATCC 11103 assessed as growth inhibition at 50 to 1.56 ug after 24 hrs by TLC assay; type: functional; outline: as §1
[8] = tested on: Staphylococcus epidermidis; assay: Antibacterial activity against Staphylococcus epidermidis ATCC 12228 assessed as growth inhibition at 50 to 1.56 ug after 24 hrs by TLC assay; type: functional; outline: as §1
[9] = Antibacterial activity against Salmonella Setubal ATCC 19196 assessed as concentration required to inhibit bacterial growth after 24 hrs by TLC assay; type: functional, Salmonella enterica subsp. enterica serovar Setubal; outline: as §1
[10] = tested on: Staphylococcus epidermidis; assay: Antibacterial activity against Staphylococcus epidermidis ATCC 12228 assessed as concentration required to inhibit bacterial growth after 24 hrs by TLC assay; type: functional; outline: as §1
Escherichia coli [11] = assay: Antibacterial activity against Escherichia coli ATCC 11103 assessed as concentration required to inhibit bacterial growth after 24 hrs by TLC assay; type: functional; outline: as §1
Klebsiella pneumoniae [12] = assay: Antibacterial activity against Klebsiella pneumoniae ATCC 10031 assessed as concentration required to inhibit bacterial growth after 24 hrs by TLC assay; type: functional; outline: as §1
[13] = tested on: Salmonella enterica subsp. enterica serovar Setubal; assay: as §2; type: functional; outline: as §1

Row | Compound | Activity (Candida dubliniensis) [µg] | Activity (Candida tropicalis) [µg] | Activity (Cryptococcus neoformans) [µg] | Activity (Candida albicans) [µg] | Activity (Saccharomyces cerevisiae) [µg] | Activity (Staphylococcus aureus [1]) [µg] | Activity (Kocuria rhizophila [2]) [µg] | Activity [9] [µg] | Activity [10] [µg] | Activity (Escherichia coli [11]) [µg] | Activity (Klebsiella pneumoniae [12]) [µg] | further results
1 | CC[C@H](C)[C@H](NC(=O)[C@@H](NC(=O)[C@H](CC(C)C)N(C)C)[C@@H](Oc1ccc(C=O)cc1)c1ccccc1)C(=O)OC | <50 | <50 | <50 | <50 | <50 | <50 | <50 | <50 | <50 | <50 | <50 | Activity (Staphylococcus aureus [3]): <50 µg; Activity (Kocuria rhizophila [4]): <50 µg; Activity [5]: <50 µg; Activity (Klebsiella pneumoniae [6]): <50 µg; Activity (Escherichia coli [7]): <50 µg; Activity [8]: <50 µg
2 | CC[C@H](C)[C@H](NC(=O)[C@H](NC(=O)[C@H](CC(C)C)N(C)C)[C@H](Oc1ccc(C=O)cc1)c1ccccc1)C(=O)OC | <50 | <50 | <50 | <50 | <50 | <50 | <50 | <50 | <50 | <50 | <50 | growth inhibition (GI) (Staphylococcus aureus [3]): inactive; growth inhibition (GI) (Kocuria rhizophila [4]): inactive; growth inhibition (GI) [13]: inactive; growth inhibition (GI) (Klebsiella pneumoniae [6]): inactive; growth inhibition (GI) (Escherichia coli [7]): inactive; growth inhibition (GI) [8]: inactive
3 | COC(=O)[C@H](Cc1ccccc1)NC(=O)[C@@H](NC(=O)[C@H](CC(C)C)N(C)C)[C@@H](Oc1ccc(C=O)cc1)c1ccccc1 (mixture of isomers) | <50 | <50 | <50 | <50 | <50 | <50 | <50 | <50 | <50 | <50 | <50 | Activity (Staphylococcus aureus [3]): <50 µg; Activity (Kocuria rhizophila [4]): <50 µg; Activity [5]: <50 µg; Activity (Klebsiella pneumoniae [6]): <50 µg; Activity (Escherichia coli [7]): <50 µg; Activity [8]: <50 µg
4 | CC(C)C[C@@H](C(=O)N[C@@H]1C(=O)N[C@@H](Cc2ccccc2)C(=O)N/C=C\c2ccc(cc2)O[C@H]1c1ccccc1)N(C)C | >50 | >50 | >50 | >50 | >50 | >50 | >50 | >50 | >50 | >50 | >50 | –
5 | COC(=O)[C@H](CC(C)C)NC(=O)[C@H](NC(=O)[C@H](CC(C)C)NC(=O)OCc1ccccc1)[C@@H](O)c1ccccc1 (mixture of isomers) | <50 | <50 | <50 | <50 | <50 | <50 | <50 | <50 | <50 | <50 | <50 | –
6 | COC(=O)[C@H](Cc1ccccc1)NC(=O)[C@H](NC(=O)[C@H](CC(C)C)N(C)C)[C@H](Oc1ccc(C=O)cc1)c1ccccc1 (mixture of isomers) | <50 | <50 | <50 | <50 | <50 | <50 | <50 | <50 | <50 | <50 | <50 | growth inhibition (GI) (Staphylococcus aureus [3]): inactive; growth inhibition (GI) (Kocuria rhizophila [4]): inactive; growth inhibition (GI) [13]: inactive; growth inhibition (GI) (Klebsiella pneumoniae [6]): inactive; growth inhibition (GI) (Escherichia coli [7]): inactive; growth inhibition (GI) [8]: inactive
7 | COC(=O)[C@H](Cc1ccccc1)NC(=O)[C@H](NC(=O)[C@H](CC(C)C)N(C)C)[C@@H](O)c1ccccc1 | <50 | <50 | <50 | <50 | <50 | <50 | <50 | <50 | <50 | <50 | <50 | –
8 | COC(=O)[C@H](CC(C)C)NC(=O)[C@H](NC(=O)[C@H](CC(C)C)N(C)C)[C@@H](O)c1ccccc1 (mixture of isomers) | <50 | <50 | <50 | <50 | <50 | <50 | <50 | <50 | <50 | <50 | <50 | –
9 | COC(=O)[C@H](Cc1ccccc1)NC(=O)[C@H](NC(=O)[C@@H](N)CC(C)C)[C@@H](O)c1ccccc1 (mixture of isomers) | <50 | <50 | <50 | <50 | <50 | <50 | <50 | <50 | 3.1 | 12.5 | <50 | –
10 | COC(=O)[C@H](CC(C)C)NC(=O)[C@@H](NC(=O)[C@H](CC(C)C)N(C)C)[C@@H](Oc1ccc(C=O)cc1)c1ccccc1 (mixture of isomers) | <50 | <50 | <50 | <50 | <50 | <50 | <50 | <50 | <50 | <50 | <50 | –
11 | COC(=O)[C@H](Cc1ccccc1)NC(=O)[C@@H](NC(=O)[C@@H](N)CC(C)C)[C@H](O)c1ccccc1 | <50 | <50 | <50 | <50 | <50 | <50 | <50 | <50 | >50 | 1.5 | <50 | –
